Rows were chosen to be rich in hits. Some 3.7% of all compounds tested hit in one or more screens of this group.
KCNQ1 pot: potentiators or activators of KCNQ1 channel, primary screen, cell-based, thallium flux, high-throughput; Potassium voltage-gated channel subfamily KQT member 1 (Homo sapiens), P51787; CHO-K1 KCNQ1, thallium flux FluxOR fluorescence; active compounds read high; B-score at 10 µM; actives 0.35% (n = 310,000); AID 2648, 2010;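 active = fluorescence ratio B-score, a plate-corrected score, at least three library SD, with initial intensity B-score within 5 SD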
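assay system = KCNQ1-transfected CHO-K1 cells | medium = assay buffer with matched DMSO | probe or stimulus = depolarizing K+/Tl+ stimulus, K2SO4 and Tl2SO4 each 12.5 mM in 5x stock | dosing = single dose | incubation = dye 90 min, compound 20 min, room temperature | detection = kinetic FluxOR fluorescence, 10 s baseline plus 110 s post-stimulus | evaluation = ratio B score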
KCNQ1 block: inhibitors of human KCNQ1 channel, primary screen, cell-based, thallium flux, high-throughput; Potassium voltage-gated channel subfamily KQT member 1 (Homo sapiens), P51787; CHO-K1 KCNQ1, FluxOR thallium flux fluorescence; active compounds read high; B-score at 10 µM; actives 1.3% (n = 310,000); AID 2642, 2010;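 active = compounds whose thallium flux B-score, printed positive for inhibition, exceeds three library SD while starting fluorescence stays within three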;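 note: channel opened by potassium depolarization with thallium stimulus after 20 min compound exposure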
Kir21 block: inhibitors of mouse Kir2.1 inward-rectifier potassium channel. actives 0.85% (n = 310,000). Inward rectifier potassium channel 2 (Mus musculus), P35561. HEK293-Kir2.1, FluxOR thallium flux fluorescence; active compounds read low. B-score at 10 µM;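 active = fluorescence ratio B-score at or below minus 3 SD of library scores, with starting-brightness B-score within 2 SD, cut at about -4.2 in these data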;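 note: channel flux triggered by added potassium and thallium sulfate stimulus; B-score of peak minus minimum fluorescence over baseline after thallium stimulus; more negative B-score means stronger Kir2.1 block with less thallium influx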
KCNK9 block: KCNK9 potassium channel inhibitors, primary screen, HEK293 cells, thallium flux. Potassium channel subfamily K member 9 (Homo sapiens), Q9NPC2. FluxOR thallium flux fluorescence; active compounds read low. AID 488922, 2010. B-score at 10 µM. actives 1.2% (n = 310,000);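 active = ratio B-score over 3 SD below the library mean, with starting fluorescence within 5 SD of its mean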;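 note: negative B-score means less thallium flux so channel inhibition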
hERG protect: hERG rescue from dofetilide block, primary screen, cell-based, CHO-hERG, FluxOR thallium flux, dofetilide IC70. activation (rescue from dofetilide block), less the hit threshold, % at 10 µM. dofetilide IC70 present. Voltage-gated inwardly rectifying potassium channel KCNH2 (Homo sapiens), Q12809. actives 0.51% (n = 310,000);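 active = activation above the mean of controls blocked by dofetilide plus 5 SD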;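 note: thallium influx through hERG after potassium depolarization seen as dye fluorescence rise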
KCNK3 inh: human KCNK3 channel inhibitors, primary screen, CHO cells, FluxOR thallium flux, B-score | Potassium channel subfamily K member 3 (Homo sapiens), O14649 | FluxOR fluorescence; active compounds read low | B-score at 10 µM | actives 0.84% (n = 340,000) | AID 602410, 2012;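 active = B-score under library mean minus 4 SD, starting fluorescence ratio at most library mean plus 5 SD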;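 note: more negative B-score means stronger inhibition of thallium flux through KCNK3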
Starred values were filed as active, the others as inactive; i = inactive; · = not tested or not shown.

SMILES	KCNQ1 pot	KCNQ1 block	Kir21 block	KCNK9 block	hERG protect	KCNK3 inh
CC1N(C)c2cc(NC(=O)c3cccs3)c(P(=O)(Nc3ccc([N+](=O)[O-])cc3)N3CCOCC3)cc2C1(C)C (centres undefined)	i	i	-0.11	-7.2*	-11	i
CCOC(=O)c1ccc(-c2c(C(=O)OCC)oc3cc(O)c(CC)cc3c2=O)o1	i	i	2.8	i	-23	i
c1ccc(C(c2ccccn2)c2ccccn2)cc1	i	i	-0.75	i	-1	i
CCCSc1nc(C)cc(C)c1S(C)(=O)=O	i	i	1.3	i	-4	i
Clc1ncnc2c1oc1ccccc12	i	i	1.5	i	-18	i
COc1ccc(N2CC(C(=O)N3CCN(c4ccccc4OC)CC3)CC2=O)cc1 (centres undefined)	i	i	-0.45	i	-5	i
CCCCCC[N+](C)(C)CC/C=C1/c2ccccc2Sc2ccc(Cl)cc21	i	i	-3.8	-8*	-17	i
CCCCN1C2=C(C(=O)CCC2)C(c2ccc(Cl)c(Cl)c2)C2=C1c1ccccc1C2=O (centres undefined)	i	i	-1.1	i	-9	-9.9*
CCCCCOc1ccc(C(=O)CCC(=O)NC(C)c2ccc(S(N)(=O)=O)cc2)cc1 (centres undefined)	·	·	·	·	·	i
Cc1sc(NC(=O)c2ccccc2)c(C(c2ccc(Cl)cc2)N2CCN(CCO)CC2)c1C (centres undefined)	i	i	-0.73	i	-2	i
O=[N+]([O-])c1cc2c(c(CSc3nnc(Nc4ccccc4)s3)c1)OCOC2	i	i	0.24	i	-9	i
O=C(Nc1nc(-c2ccccc2)c(-c2ccccc2)o1)c1ccc(F)cc1	56*	i	0.07	i	5.6*	i
Cc1c(C(=O)NCc2ccccc2)oc2ccc(S(=O)(=O)N3CCC4(CC3)OCCO4)cc12	i	i	-0.06	i	-4	i
Cc1ccc2c(CSc3nc4ccccc4c(=O)n3CCCO)cc(=O)oc2c1	·	·	·	·	·	-9.1*
CCC(=O)NN1CCc2cc3ccc(C)cc3nc21	i	i	-0.29	i	-2	i
COc1ccc(CCNc2oc(COc3ccccc3F)nc2C#N)cc1	i	i	-0.38	i	-13	i
Cc1ccccc1C(=O)Nc1ccnn1C1CCN(Cc2cnn(C(C)C)c2)CC1	i	i	0.35	i	-8	i
C=CCOC(=O)C1=C(C)N=C2SCCC(=O)N2C1c1ccc(OC(=O)c2ccco2)cc1 (centres undefined)	i	i	-5*	i	-5	i
COc1ccc(-c2nc(CS(=O)CC(=O)NCCCN3CCCC(C)C3)c(C)o2)cc1OC (centres undefined)	i	i	0.15	i	-3	i
CCC(OC(=O)c1ccco1)C(=O)NC1CCCC1 (centres undefined)	i	i	2.9	i	-5	i
NC(N)=N/N=C/c1ccc(Cl)c(Cl)c1	i	i	-5*	i	-4	i
COc1ccc(N(Cc2cc3ccccc3[nH]c2=O)S(=O)(=O)c2ccc(OC)cc2)cc1	i	i	0.62	-7.2*	-10	i
CC1CCCCC1NC(=O)COC(=O)c1c2c(nc3ccccc13)/C(=C\c1ccco1)CC2 (centres undefined)	·	·	·	·	·	-11*
COc1ccccc1C(=O)NNC(=S)NC(=O)c1sc2ccccc2c1Cl	25*	i	1.1	i	25*	i
COc1c(Cl)cc(C(=O)NCc2ccco2)cc1Cl	i	i	-0.52	i	-4	i
SMILES	KCNQ1 pot	KCNQ1 block	Kir21 block	KCNK9 block	hERG protect	KCNK3 inh
COc1cc(/C=C2\SC(=S)N(C(Cc3ccccc3)C(=O)O)C2=O)ccc1O (centres undefined)	i	i	-4.5*	i	-20	i
Cc1cccc2c1-c1sc(C(=O)NCCCN3CCCC(C)C3)cc1CO2 (centres undefined)	i	i	-4.7*	i	-23	i
CCC(=O)N(CC)c1nc(-c2ccc(OC)cc2)cs1	i	i	-0.02	i	9.0*	i
C/C(=N\Nc1nc2ccccc2[nH]1)c1ccc(Cl)s1	11*	i	1.4	i	-8	i
C/C(=N/Oc1nc(C)cc(C)n1)c1ccc(Cl)cc1Cl	i	i	1.6	i	-4	i
CC[C@@H](C)[C@H](NC(=O)OC(C)(C)C)c1nnc(S(=O)(=O)Cc2cc(C)ccc2C)o1	i	i	-9.1*	i	-15	i
CCOC(=O)CNC(=S)n1ncnc1N	i	i	-1.9	i	-6	i
COc1ccc(OCCCN2CCc3ccccc3C2)cc1	i	i	0.16	i	-4	i
O=C(CSc1nnnn1-c1cccc2ccccc12)Nc1ccc(C(=O)O)cc1	i	i	-0.26	i	-10	i
CC[C@]12c3[nH]c4ccc(OC)cc4c3CCN1C(=O)C(CC(=O)NCCc1ccccn1)C[C@@H]2C(=O)N1CCN(C(=O)C2CC2)CC1 (some centres undefined)	·	·	·	·	·	i
N#C/C(=C(/O)COC(=O)c1ccc(C#N)cc1)c1nc2ccccc2s1	i	6*	0	i	-1	i
CC(C)(C)c1csc(NC(=O)c2ccc3nccnc3c2)n1	i	i	0.56	i	-12	i
CN1CCN(Cc2ccc(-c3ccc(Cl)cc3)o2)CC1	i	i	-4.7*	i	-7	i
O=C(/C=C/c1ccccc1)n1cnnc1SC/C=C/c1ccccc1	i	i	-6.9*	i	-5	i
CCOC(=O)c1c(NC(=O)CSc2nnnn2C)sc(C)c1-c1ccc(C)cc1	i	i	2.3	-6.6*	-14	i
Cc1ccc(-c2onc3ccc(C(=O)/C=C/N(C)C)cc23)cc1	i	i	3.5	i	-16	i
O=C(COc1ccc(Br)cc1)c1ccc2c(c1)CCCC2	i	i	0.65	i	-4	i
Cc1c(-c2ccccc2)oc2c(C(=O)N3CCN(c4ccc([N+](=O)[O-])cc4)CC3)cccc2c1=O	i	i	-0.01	-7.1*	-18	i
COc1ccc(-c2noc(CCC(=O)NCCCN3CCN(c4ccc(F)cc4)CC3)n2)cc1	i	i	0.9	i	-11	i
CCCc1ccc(/C=C2\C(=O)c3ccccc3C(O)=C2C(=O)OCC)cc1	8*	i	-1.8	i	-9	·
CC(C)(C)C(C(=O)Oc1ccccc1)c1ccccc1 (centres undefined)	·	·	·	·	·	i
